What was measured:
Toll-like receptor 1/2 = Toll-like receptor 1/2 (Homo sapiens, UniProt O60603+Q15399); test: Agonist activity at TLR1/TLR2 in human THP-1 derived macrophages assessed as stimulation of TNF alpha release measured for 4 hrs by ELISA based assay relative to diprovocim-1; type: cell-based; design: Activity: concentration or dose not given beside the values
Outline: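 THP-1 cells differentiated with 100 nM PMA in RPMI/10% FBS for 24 h, washed, then rested 24 h in fresh medium. Seeded at 0.5 × 10⁵ cells/well and exposed to graded compound concentrations for 4 h, with final DMSO held at 0.1%. LPS served as positive control and DMSO as negative control. Supernatant human TNF-α was read by ELISA. EC50 from duplicate means.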

[1] = target: Toll-like receptor 1/2 (Mus musculus) (UniProt Q9QUN7+Q9EPQ1); test: Agonist activity at TLR1/TLR2 in wild type C57BL/6J mouse macrophages assessed as stimulation of TNF alpha release measured for 4 hrs by ELISA based assay relative to diprovocim-1; type: cell-based; design: Activity: concentration or dose not given beside the values; settings: Macrophage, filed as agonist
Outline: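 Thioglycolate-elicited peritoneal macrophages from wild type C57BL/6J mice, harvested by PBS lavage 4 d after i.p. 4% thioglycolate. Cultured in DMEM/10% FBS at 37 °C, 5% CO2, seeded at 1 × 10⁵ cells/well and exposed to graded compound concentrations for 4 h, with final DMSO ≤0.5% held constant. LPS served as positive control. Supernatant mouse TNF-α was read by ELISA. EC50 from duplicate means.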

Row | Activity (Toll-like receptor 1/2; filed as agonist) | Activity [1] | Activity (Toll-like receptor 1/2) | Structure (SMILES)
1 | 100% | 120% |  | [N-]=[N+]=NCC(=O)OCCCCCCCCCCCCNC(=O)[C@@H]1CN(C(=O)c2ccc(C(=O)N3C[C@@H](C(=O)N[C@H]4C[C@@H]4c4ccccc4)[C@H](C(=O)N[C@H]4C[C@@H]4c4ccccc4)C3)cc2)C[C@H]1C(=O)N[C@H]1C[C@@H]1c1ccccc1
2 | 90% | 110% |  | O=C(NCCCCCCCCCCCCO)[C@@H]1CN(C(=O)c2ccc(C(=O)N3C[C@@H](C(=O)N[C@H]4C[C@@H]4c4ccccc4)[C@H](C(=O)N[C@H]4C[C@@H]4c4ccccc4)C3)cc2)C[C@H]1C(=O)N[C@H]1C[C@@H]1c1ccccc1
3 | 110% | 160% |  | CC(C)(C)OC(=O)c1ccc(C(=O)NCCOCCCCCCCCCCCCNC(=O)[C@@H]2CN(C(=O)c3ccc(C(=O)N4C[C@@H](C(=O)N[C@H]5C[C@@H]5c5ccccc5)[C@H](C(=O)N[C@H]5C[C@@H]5c5ccccc5)C4)cc3)C[C@H]2C(=O)N[C@H]2C[C@@H]2c2ccccc2)cc1
4 | 100% | 110% |  | CN(CC(=O)OCCCCCCCCCCCCNC(=O)[C@@H]1CN(C(=O)c2ccc(C(=O)N3C[C@@H](C(=O)N[C@H]4C[C@@H]4c4ccccc4)[C@H](C(=O)N[C@H]4C[C@@H]4c4ccccc4)C3)cc2)C[C@H]1C(=O)N[C@H]1C[C@@H]1c1ccccc1)C(=O)OC(C)(C)C
5 | 100% | 300% |  | O=C(CNC(=O)OCC(Cl)(Cl)Cl)OCCCCCCCCCCCCNC(=O)[C@@H]1CN(C(=O)c2ccc(C(=O)N3C[C@@H](C(=O)N[C@H]4C[C@@H]4c4ccccc4)[C@H](C(=O)N[C@H]4C[C@@H]4c4ccccc4)C3)cc2)C[C@H]1C(=O)N[C@H]1C[C@@H]1c1ccccc1
6 | 100% | 230% |  | CC(C)(C)OCC(=O)OCCCCCCCCCCCCNC(=O)[C@@H]1CN(C(=O)c2ccc(C(=O)N3C[C@@H](C(=O)N[C@H]4C[C@@H]4c4ccccc4)[C@H](C(=O)N[C@H]4C[C@@H]4c4ccccc4)C3)cc2)C[C@H]1C(=O)N[C@H]1C[C@@H]1c1ccccc1
7 |  | 50% | 30% | [N-]=[N+]=NCCCCCCCCCCCCNC(=O)[C@@H]1CN(C(=O)c2ccc(C(=O)N3C[C@@H](C(=O)N[C@H]4C[C@@H]4c4ccccc4)[C@H](C(=O)N[C@H]4C[C@@H]4c4ccccc4)C3)cc2)C[C@H]1C(=O)N[C@H]1C[C@@H]1c1ccccc1
8 | 130% | 220% |  | O=C(COCc1ccccc1)OCCCCCCCCCCCCNC(=O)[C@@H]1CN(C(=O)c2ccc(C(=O)N3C[C@@H](C(=O)N[C@H]4C[C@@H]4c4ccccc4)[C@H](C(=O)N[C@H]4C[C@@H]4c4ccccc4)C3)cc2)C[C@H]1C(=O)N[C@H]1C[C@@H]1c1ccccc1
9 | 110% | 120% |  | NC(=O)CCCCCCCCCCCNC(=O)[C@@H]1CN(C(=O)c2ccc(C(=O)N3C[C@@H](C(=O)N[C@H]4C[C@@H]4c4ccccc4)[C@H](C(=O)N[C@H]4C[C@@H]4c4ccccc4)C3)cc2)C[C@H]1C(=O)N[C@H]1C[C@@H]1c1ccccc1
10 | 90% | 140% |  | CC(=O)OCCCCCCCCCCCCNC(=O)[C@@H]1CN(C(=O)c2ccc(C(=O)N3C[C@@H](C(=O)N[C@H]4C[C@@H]4c4ccccc4)[C@H](C(=O)N[C@H]4C[C@@H]4c4ccccc4)C3)cc2)C[C@H]1C(=O)N[C@H]1C[C@@H]1c1ccccc1

Further lines, the molecule ahead of its results:

Row | Structure (SMILES) | Activity (Toll-like receptor 1/2; filed as agonist) | Activity [1] | Activity (Toll-like receptor 1/2)
11 | C[C@H](NC(=O)OC(C)(C)C)C(=O)OCCCCCCCCCCCCNC(=O)[C@@H]1CN(C(=O)c2ccc(C(=O)N3C[C@@H](C(=O)N[C@H]4C[C@@H]4c4ccccc4)[C@H](C(=O)N[C@H]4C[C@@H]4c4ccccc4)C3)cc2)C[C@H]1C(=O)N[C@H]1C[C@@H]1c1ccccc1 | 80% | 200% | 
12 | CC(C)(C)OC(=O)N[C@@H](CCC(=O)OCc1ccccc1)C(=O)OCCCCCCCCCCCCNC(=O)[C@@H]1CN(C(=O)c2ccc(C(=O)N3C[C@@H](C(=O)N[C@H]4C[C@@H]4c4ccccc4)[C@H](C(=O)N[C@H]4C[C@@H]4c4ccccc4)C3)cc2)C[C@H]1C(=O)N[C@H]1C[C@@H]1c1ccccc1 | 100% | 210% | 
13 | Nc1ccc(C(=O)OCCCCCCCCCCCCNC(=O)[C@@H]2CN(C(=O)c3ccc(C(=O)N4C[C@@H](C(=O)N[C@H]5C[C@@H]5c5ccccc5)[C@H](C(=O)N[C@H]5C[C@@H]5c5ccccc5)C4)cc3)C[C@H]2C(=O)N[C@H]2C[C@@H]2c2ccccc2)cc1 | 100% | 300% | 
14 | CSCC[C@H](NC(=O)OC(C)(C)C)C(=O)OCCCCCCCCCCCCNC(=O)[C@@H]1CN(C(=O)c2ccc(C(=O)N3C[C@@H](C(=O)N[C@H]4C[C@@H]4c4ccccc4)[C@H](C(=O)N[C@H]4C[C@@H]4c4ccccc4)C3)cc2)C[C@H]1C(=O)N[C@H]1C[C@@H]1c1ccccc1 | 100% | 150% | 
15 | CC[C@H](C)[C@H](NC(=O)OC(C)(C)C)C(=O)OCCCCCCCCCCCCNC(=O)[C@@H]1CN(C(=O)c2ccc(C(=O)N3C[C@@H](C(=O)N[C@H]4C[C@@H]4c4ccccc4)[C@H](C(=O)N[C@H]4C[C@@H]4c4ccccc4)C3)cc2)C[C@H]1C(=O)N[C@H]1C[C@@H]1c1ccccc1 | 100% | 140% | 
16 | CC(C)(C)OC(=O)CCOCCOCCOCCNC(=O)CCCCCCCCCCCNC(=O)[C@@H]1CN(C(=O)c2ccc(C(=O)N3C[C@@H](C(=O)N[C@H]4C[C@@H]4c4ccccc4)[C@H](C(=O)N[C@H]4C[C@@H]4c4ccccc4)C3)cc2)C[C@H]1C(=O)N[C@H]1C[C@@H]1c1ccccc1 | 100% | 140% | 
17 | CC(C)(C)OC(=O)NCC(=O)NCC(=O)OCCCCCCCCCCCCNC(=O)[C@@H]1CN(C(=O)c2ccc(C(=O)N3C[C@@H](C(=O)N[C@H]4C[C@@H]4c4ccccc4)[C@H](C(=O)N[C@H]4C[C@@H]4c4ccccc4)C3)cc2)C[C@H]1C(=O)N[C@H]1C[C@@H]1c1ccccc1 | 110% | 110% | 
18 | O=C(CNC(=O)C(F)(F)F)OCCCCCCCCCCCCNC(=O)[C@@H]1CN(C(=O)c2ccc(C(=O)N3C[C@@H](C(=O)N[C@H]4C[C@@H]4c4ccccc4)[C@H](C(=O)N[C@H]4C[C@@H]4c4ccccc4)C3)cc2)C[C@H]1C(=O)N[C@H]1C[C@@H]1c1ccccc1 | 100% | 100% | 
19 | O=C(O)c1ccc(C(=O)OCCCCCCCCCCCCNC(=O)[C@@H]2CN(C(=O)c3ccc(C(=O)N4C[C@@H](C(=O)N[C@H]5C[C@@H]5c5ccccc5)[C@H](C(=O)N[C@H]5C[C@@H]5c5ccccc5)C4)cc3)C[C@H]2C(=O)N[C@H]2C[C@@H]2c2ccccc2)cc1 | 100% | 120% | 
20 | CC(C)(C)OC(=O)NCCCCCCCCCCCCNC(=O)[C@@H]1CN(C(=O)c2ccc(C(=O)N3C[C@@H](C(=O)N[C@H]4C[C@@H]4c4ccccc4)[C@H](C(=O)N[C@H]4C[C@@H]4c4ccccc4)C3)cc2)C[C@H]1C(=O)N[C@H]1C[C@@H]1c1ccccc1 | 70% | 120% | 
21 | NCC(=O)OCCCCCCCCCCCCNC(=O)[C@@H]1CN(C(=O)c2ccc(C(=O)N3C[C@@H](C(=O)N[C@H]4C[C@@H]4c4ccccc4)[C@H](C(=O)N[C@H]4C[C@@H]4c4ccccc4)C3)cc2)C[C@H]1C(=O)N[C@H]1C[C@@H]1c1ccccc1 | 100% | 100% | 
22 | Nc1ccc(COCCCCCCCCCCCCNC(=O)[C@@H]2CN(C(=O)c3ccc(C(=O)N4C[C@@H](C(=O)N[C@H]5C[C@@H]5c5ccccc5)[C@H](C(=O)N[C@H]5C[C@@H]5c5ccccc5)C4)cc3)C[C@H]2C(=O)N[C@H]2C[C@@H]2c2ccccc2)cc1 | 90% | 130% | 
23 | C#CCOCC(=O)OCCCCCCCCCCCCNC(=O)[C@@H]1CN(C(=O)c2ccc(C(=O)N3C[C@@H](C(=O)N[C@H]4C[C@@H]4c4ccccc4)[C@H](C(=O)N[C@H]4C[C@@H]4c4ccccc4)C3)cc2)C[C@H]1C(=O)N[C@H]1C[C@@H]1c1ccccc1 |  | 110% | 30%
24 | CC(C)(C)C(=O)NCC(=O)OCCCCCCCCCCCCNC(=O)[C@@H]1CN(C(=O)c2ccc(C(=O)N3C[C@@H](C(=O)N[C@H]4C[C@@H]4c4ccccc4)[C@H](C(=O)N[C@H]4C[C@@H]4c4ccccc4)C3)cc2)C[C@H]1C(=O)N[C@H]1C[C@@H]1c1ccccc1 | 110% | 110% | 
25 | CC(=O)NCC(=O)OCCCCCCCCCCCCNC(=O)[C@@H]1CN(C(=O)c2ccc(C(=O)N3C[C@@H](C(=O)N[C@H]4C[C@@H]4c4ccccc4)[C@H](C(=O)N[C@H]4C[C@@H]4c4ccccc4)C3)cc2)C[C@H]1C(=O)N[C@H]1C[C@@H]1c1ccccc1 | 90% | 180% | 
26 | CC(C)(C)OC(=O)NC1(C(=O)OCCCCCCCCCCCCNC(=O)[C@@H]2CN(C(=O)c3ccc(C(=O)N4C[C@@H](C(=O)N[C@H]5C[C@@H]5c5ccccc5)[C@H](C(=O)N[C@H]5C[C@@H]5c5ccccc5)C4)cc3)C[C@H]2C(=O)N[C@H]2C[C@@H]2c2ccccc2)CC1 | 100% | 220% | 
27 | CNC(=O)CCCCCCCCCCCNC(=O)[C@@H]1CN(C(=O)c2ccc(C(=O)N3C[C@@H](C(=O)N[C@H]4C[C@@H]4c4ccccc4)[C@H](C(=O)N[C@H]4C[C@@H]4c4ccccc4)C3)cc2)C[C@H]1C(=O)N[C@H]1C[C@@H]1c1ccccc1 | 120% | 150% | 
28 | CC(C)(C)OC(=O)N[C@@H](COCc1ccccc1)C(=O)OCCCCCCCCCCCCNC(=O)[C@@H]1CN(C(=O)c2ccc(C(=O)N3C[C@@H](C(=O)N[C@H]4C[C@@H]4c4ccccc4)[C@H](C(=O)N[C@H]4C[C@@H]4c4ccccc4)C3)cc2)C[C@H]1C(=O)N[C@H]1C[C@@H]1c1ccccc1 | 100% | 370% | 
29 | CC(C)(C)OC(=O)C(=O)NCC(=O)OCCCCCCCCCCCCNC(=O)[C@@H]1CN(C(=O)c2ccc(C(=O)N3C[C@@H](C(=O)N[C@H]4C[C@@H]4c4ccccc4)[C@H](C(=O)N[C@H]4C[C@@H]4c4ccccc4)C3)cc2)C[C@H]1C(=O)N[C@H]1C[C@@H]1c1ccccc1 | 110% | 400% | 

— ChEMBL document CHEMBL5143728, “Next-Generation Diprovocims with Potent Human and Murine TLR1/TLR2 Agonist Activity That Activate the Innate and Adaptive Immune Response” (J Med Chem, 2022)
